Reference: ChEMBL document CHEMBL2311404, “Synthesis, antibacterial activity and docking of 14-membered 9-O-(3-arylalkyl) oxime 11,12-cyclic carbonate ketolides” (2013)
Values after ≈ are worked out from the molar mass of the structure shown.

How the values were obtained:
Assay type in all cases: functional
[1] = test system: Staphylococcus hominis; test: Antibacterial activity against methicillin-resistant, inducible MLS-resistant, coagulase-deficient Staphylococcus hominis E 3 by broth microdilution method
How it was run: (§1)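 Clinical isolates confirmed by 16S rDNA sequencing. MIC determined by broth microdilution following CLSI recommendations. Quality-control strains were S. aureus ATCC 29213 and S. pneumoniae ATCC 49619. Azithromycin and clarithromycin were run in parallel as reference agents.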

[2] = test system: Staphylococcus epidermidis; test: Antibacterial activity against methicillin-resistant, constitutive MLS-resistant Staphylococcus epidermidis E 2 by broth microdilution method; how it was run: as §1
[3] = test system: Staphylococcus epidermidis; test: Antibacterial activity against methicillin-susceptible, inducible MLS-resistant Staphylococcus epidermidis E 1 by broth microdilution method; how it was run: as §1
[4] = test system: Staphylococcus haemolyticus; test: Antibacterial activity against methicillin-resistant, constitutive MLS-resistant, coagulase-deficient Staphylococcus haemolyticus PU 19 expressing ermA gene by broth microdilution method; how it was run: as §1
[5] = test system: Staphylococcus aureus; test: Antibacterial activity against methicillin-sensitive, inducible MLS-resistant Staphylococcus aureus PU 64 expressing ermA gene by broth microdilution method; how it was run: as §1
[6] = test system: Staphylococcus aureus; test: Antibacterial activity against methicillin-resistant, constitutive MLS-resistant Staphylococcus aureus PU 20 expressing ermC gene by broth microdilution method; how it was run: as §1
[7] = test system: Staphylococcus aureus; test: Antibacterial activity against methicillin-resistant, inducible MLS-resistant Staphylococcus aureus PU 32 expressing ermA gene by broth microdilution method; how it was run: as §1
[8] = test system: Staphylococcus aureus; test: Antibacterial activity against erythromycin-susceptible Staphylococcus aureus ATCC 29213 by broth microdilution method
How it was run: (§2)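 MIC by broth microdilution following CLSI recommendations. Clinical isolates were identified by 16S rDNA sequencing and labeled by genotype and phenotype. S. aureus ATCC 29213 and S. pneumoniae ATCC 49619 served as control strains, with azithromycin and clarithromycin as reference agents.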

[9] = test system: Streptococcus pyogenes; test: Antibacterial activity against erythromycin-susceptible Streptococcus pyogenes A3 by broth microdilution method; how it was run: as §2
[10] = test system: Streptococcus pyogenes; test: Antibacterial activity against constitutive MLS-resistant Streptococcus pyogenes A2 by broth microdilution method; how it was run: as §1
[11] = test system: Streptococcus dysgalactiae; test: Antibacterial activity against erythromycin-resistant Streptococcus dysgalactiae A1 expressing efflux pump by broth microdilution method; how it was run: as §1
[12] = test system: Streptococcus pneumoniae; test: Antibacterial activity against penicillin-susceptible, constitutive MLS-resistant Streptococcus pneumoniae PU 27 expressing erm gene by broth microdilution method; how it was run: as §1
[13] = test system: Streptococcus pneumoniae; test: Antibacterial activity against penicillin-susceptible Streptococcus pneumoniae PU 09 expressing mef gene by broth microdilution method; how it was run: as §2
[14] = test system: Streptococcus pneumoniae; test: Antibacterial activity against penicillin-resistant, constitutive MLS-resistant Streptococcus pneumoniae PU 11 expressing erm and mef genes by broth microdilution method; how it was run: as §1
[15] = test system: Streptococcus pneumoniae; test: Antibacterial activity against erythromycin-sensitive Streptococcus pneumoniae ATCC 49619 by broth microdilution method; how it was run: as §2

| Structure (SMILES) | MIC [1] | MIC [2] | MIC [3] | MIC [4] | MIC [5] | MIC [6] | MIC [7] | MIC [8] | MIC [9] | MIC [10] | MIC [11] | MIC [12] | MIC [13] | MIC [14] | MIC [15] |
| --- | --- | --- | --- | --- | --- | --- | --- | --- | --- | --- | --- | --- | --- | --- | --- |
| CC[C@H]1OC(=O)[C@H](C)C(=O)[C@H](C)[C@@H](O[C@@H]2O[C@H](C)C[C@H](N(C)C)[C@H]2O)[C@](C)(OC)C[C@@H](C)/C(=N\OCC#Cc2cncnc2)[C@H](C)[C@H]2OC(=O)O[C@@]21C | 0.064 µg/mL (≈ 0.0859 µM) | > 256 µg/mL | 0.064 µg/mL (≈ 0.0859 µM) | 256 µg/mL (≈ 344 µM) | 0.064 µg/mL (≈ 0.0859 µM) | 256 µg/mL (≈ 344 µM) | 0.125 µg/mL (≈ 0.168 µM) | 0.125 µg/mL (≈ 0.168 µM) | 0.016 µg/mL (≈ 0.0215 µM) | 128 µg/mL (≈ 172 µM) | 0.125 µg/mL (≈ 0.168 µM) | 0.25 µg/mL (≈ 0.336 µM) | 0.25 µg/mL (≈ 0.336 µM) | 128 µg/mL (≈ 172 µM) | 0.032 µg/mL (≈ 0.043 µM) |
| CC[C@H]1OC(=O)[C@H](C)[C@@H](O[C@H]2C[C@@](C)(OC)[C@@H](O)[C@H](C)O2)[C@H](C)[C@@H](O[C@@H]2O[C@H](C)C[C@H](N(C)C)[C@H]2O)[C@](C)(O)C[C@@H](C)CN(C)[C@H](C)[C@@H](O)[C@]1(C)O [AZITHROMYCIN] | > 256 µg/mL | > 256 µg/mL | > 256 µg/mL | > 256 µg/mL | 8 µg/mL (≈ 10.7 µM) | > 256 µg/mL | 8 µg/mL (≈ 10.7 µM) | 1 µg/mL (≈ 1.34 µM) | 0.125 µg/mL (≈ 0.167 µM) | > 256 µg/mL | 32 µg/mL (≈ 42.7 µM) | 64 µg/mL (≈ 85.4 µM) | 8 µg/mL (≈ 10.7 µM) | > 256 µg/mL | 0.25 µg/mL (≈ 0.334 µM) |
| CC[C@H]1OC(=O)[C@H](C)C(=O)[C@H](C)[C@@H](O[C@@H]2O[C@H](C)C[C@H](N(C)C)[C@H]2O)[C@](C)(OC)C[C@@H](C)/C(=N\OCC#Cc2cccnc2)[C@H](C)[C@H]2OC(=O)O[C@@]21C | 0.125 µg/mL (≈ 0.168 µM) | 256 µg/mL (≈ 344 µM) | 0.125 µg/mL (≈ 0.168 µM) | > 256 µg/mL |  |  | 0.125 µg/mL (≈ 0.168 µM) | 0.064 µg/mL (≈ 0.086 µM) | ≤ 0.008 µg/mL | 64 µg/mL (≈ 86 µM) | 0.125 µg/mL (≈ 0.168 µM) | 0.25 µg/mL (≈ 0.336 µM) | 0.25 µg/mL (≈ 0.336 µM) | 128 µg/mL (≈ 172 µM) | ≤ 0.008 µg/mL |
| CC[C@H]1OC(=O)[C@H](C)C(=O)[C@H](C)[C@@H](O[C@@H]2O[C@H](C)C[C@H](N(C)C)[C@H]2O)[C@](C)(OC)C[C@@H](C)/C(=N\OCC#Cc2ccc(-c3ccccn3)s2)[C@H](C)[C@H]2OC(=O)O[C@@]21C | 8 µg/mL (≈ 9.68 µM) | 128 µg/mL (≈ 155 µM) | 4 µg/mL (≈ 4.84 µM) |  |  |  | 1 µg/mL (≈ 1.21 µM) | 1 µg/mL (≈ 1.21 µM) | 0.125 µg/mL (≈ 0.151 µM) | 32 µg/mL (≈ 38.7 µM) | 2 µg/mL (≈ 2.42 µM) | 0.25 µg/mL (≈ 0.303 µM) | 2 µg/mL (≈ 2.42 µM) | 32 µg/mL (≈ 38.7 µM) | ≤ 0.008 µg/mL |
| CC[C@H]1OC(=O)[C@H](C)C(=O)[C@H](C)[C@@H](O[C@@H]2O[C@H](C)C[C@H](N(C)C)[C@H]2O)[C@](C)(OC)C[C@@H](C)/C(=N\OCC#Cc2ccccn2)[C@H](C)[C@H]2OC(=O)O[C@@]21C | 0.125 µg/mL (≈ 0.168 µM) | > 256 µg/mL | 0.125 µg/mL (≈ 0.168 µM) | > 256 µg/mL |  |  | 0.125 µg/mL (≈ 0.168 µM) | 0.064 µg/mL (≈ 0.086 µM) | ≤ 0.008 µg/mL | 128 µg/mL (≈ 172 µM) | 0.064 µg/mL (≈ 0.086 µM) | 0.5 µg/mL (≈ 0.672 µM) | 0.25 µg/mL (≈ 0.336 µM) | 128 µg/mL (≈ 172 µM) | ≤ 0.008 µg/mL |
| CC[C@H]1OC(=O)[C@H](C)C(=O)[C@H](C)[C@@H](O[C@@H]2O[C@H](C)C[C@H](N(C)C)[C@H]2O)[C@](C)(OC)C[C@@H](C)/C(=N\OCC#Cc2cccc3cnccc23)[C@H](C)[C@H]2OC(=O)O[C@@]21C | 0.125 µg/mL (≈ 0.157 µM) | 64 µg/mL (≈ 80.6 µM) | 0.064 µg/mL (≈ 0.0806 µM) | 64 µg/mL (≈ 80.6 µM) |  |  | 0.125 µg/mL (≈ 0.157 µM) | 0.064 µg/mL (≈ 0.0806 µM) | ≤ 0.008 µg/mL | 32 µg/mL (≈ 40.3 µM) | 0.125 µg/mL (≈ 0.157 µM) | 0.125 µg/mL (≈ 0.157 µM) | 0.125 µg/mL (≈ 0.157 µM) | 32 µg/mL (≈ 40.3 µM) | 0.016 µg/mL (≈ 0.0202 µM) |
| CC[C@H]1OC(=O)[C@H](C)C(=O)[C@H](C)[C@@H](O[C@@H]2O[C@H](C)C[C@H](N(C)C)[C@H]2O)[C@](C)(OC)C[C@@H](C)/C(=N\OCC#Cc2cccs2)[C@H](C)[C@H]2OC(=O)O[C@@]21C | 1 µg/mL (≈ 1.34 µM) | 64 µg/mL (≈ 85.5 µM) | 1 µg/mL (≈ 1.34 µM) | 64 µg/mL (≈ 85.5 µM) |  |  | 1 µg/mL (≈ 1.34 µM) | 1 µg/mL (≈ 1.34 µM) | 0.25 µg/mL (≈ 0.334 µM) | 32 µg/mL (≈ 42.7 µM) | 1 µg/mL (≈ 1.34 µM) | 4 µg/mL (≈ 5.34 µM) | 1 µg/mL (≈ 1.34 µM) | 64 µg/mL (≈ 85.5 µM) | 0.25 µg/mL (≈ 0.334 µM) |
| CC[C@H]1OC(=O)[C@H](C)C(=O)[C@H](C)[C@@H](O[C@@H]2O[C@H](C)C[C@H](N(C)C)[C@H]2O)[C@](C)(OC)C[C@@H](C)/C(=N\OCC#Cc2ccc3[nH]ccc3c2)[C@H](C)[C@H]2OC(=O)O[C@@]21C | 8 µg/mL (≈ 10.2 µM) | > 256 µg/mL | 2 µg/mL (≈ 2.56 µM) |  |  |  | 2 µg/mL (≈ 2.56 µM) | 1 µg/mL (≈ 1.28 µM) | 0.5 µg/mL (≈ 0.639 µM) | 128 µg/mL (≈ 164 µM) | 2 µg/mL (≈ 2.56 µM) | 4 µg/mL (≈ 5.12 µM) | 2 µg/mL (≈ 2.56 µM) | 128 µg/mL (≈ 164 µM) | 0.5 µg/mL (≈ 0.639 µM) |
